Results as given in ChEMBL document CHEMBL3259629, “Discovery and optimization of piperidyl-1,2,3-triazole ureas as potent, selective, and in vivo-active inhibitors of α/β-hydrolase domain containing 6 (ABHD6)” (J Med Chem, 2013).
Activity calls are given as the source filed them. The calls are words filed in the database; no cut-off is given here.

Columns and labels:
Mus musculus [1] = assay: In vivo inhibition of ABHD6 in C57Bl/6 mouse liver at 1 mg/kg, ip after 4 hrs by HT-10-labelled gel-based competitive ABPP assay; format: functional, organism-based; parameters: dose 1 mg/kg
How it was run: (§1)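 C57Bl/6 mice dosed i.p. at 0.1, 0.5 or 1 mg kg⁻¹ in 18:1:1 saline/ethanol/PEG40 (ethoxylated castor oil), 10 μL g⁻¹. Killed after 4 hr under isoflurane by cervical dislocation. Brain and liver membrane fractions (100,000 × g) labelled with FP-rhodamine or HT-01 (1 μM, 30 min, 37 °C), then SDS-PAGE and in-gel fluorescence scanning. Liver ABHD6 read from HT-01 gels.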

Mus musculus [2] = assay: In vivo inhibition of ABHD6 in C57Bl/6 mouse brain at 0.1 to 1 mg/kg, ip after 4 hrs by HT-10-labelled gel-based competitive ABPP assay; format: functional, organism-based; how it was run: as §1
Mus musculus [3] = assay: In vivo inhibition of carboxylesterase-1 in C57Bl/6 mouse brain at 0.1 to 1 mg/kg, ip after 4 hrs by FP-rhodamine-labelled gel-based competitive ABPP assay; format: functional, organism-based; how it was run: as §1
Mus musculus [4] = assay: In vivo inhibition of DDH2 in C57Bl/6 mouse liver and bain at 0.1 to 1 mg/kg, ip after 4 hrs by FP-rhodamine-labelled gel-based competitive ABPP assay; format: functional, organism-based; how it was run: as §1
Mus musculus [5] = assay: In vivo inhibition of DAGLbeta in C57Bl/6 mouse liver and bain at 0.1 to 1 mg/kg, ip after 4 hrs by FP-rhodamine-labelled gel-based competitive ABPP assay; format: functional, organism-based; how it was run: as §1
Mus musculus [6] = assay: In vivo inhibition of PLA2G7 in C57Bl/6 mouse liver and bain at 0.1 to 1 mg/kg, ip after 4 hrs by FP-rhodamine-labelled gel-based competitive ABPP assay; format: functional, organism-based; how it was run: as §1
Mus musculus [7] = assay: In vivo inhibition of FAAH in C57Bl/6 mouse liver and bain at 0.1 to 1 mg/kg, ip after 4 hrs by FP-rhodamine-labelled gel-based competitive ABPP assay; format: functional, organism-based; how it was run: as §1
Mus musculus [8] = assay: In vivo inhibition of MGLL in C57Bl/6 mouse liver and bain at 0.1 to 1 mg/kg, ip after 4 hrs by FP-rhodamine-labelled gel-based competitive ABPP assay; format: functional, organism-based; how it was run: as §1
[9] = molecular target: T1, Fatty-acid amide hydrolase 1 (Mus musculus) (UniProt O08914); assay: Inhibition of mouse brain FAAH at 10 uM after 30 mins by FP-rhodamine ABPP-based SDS-PAGE analysis relative to control
T1 sequence (whole entry): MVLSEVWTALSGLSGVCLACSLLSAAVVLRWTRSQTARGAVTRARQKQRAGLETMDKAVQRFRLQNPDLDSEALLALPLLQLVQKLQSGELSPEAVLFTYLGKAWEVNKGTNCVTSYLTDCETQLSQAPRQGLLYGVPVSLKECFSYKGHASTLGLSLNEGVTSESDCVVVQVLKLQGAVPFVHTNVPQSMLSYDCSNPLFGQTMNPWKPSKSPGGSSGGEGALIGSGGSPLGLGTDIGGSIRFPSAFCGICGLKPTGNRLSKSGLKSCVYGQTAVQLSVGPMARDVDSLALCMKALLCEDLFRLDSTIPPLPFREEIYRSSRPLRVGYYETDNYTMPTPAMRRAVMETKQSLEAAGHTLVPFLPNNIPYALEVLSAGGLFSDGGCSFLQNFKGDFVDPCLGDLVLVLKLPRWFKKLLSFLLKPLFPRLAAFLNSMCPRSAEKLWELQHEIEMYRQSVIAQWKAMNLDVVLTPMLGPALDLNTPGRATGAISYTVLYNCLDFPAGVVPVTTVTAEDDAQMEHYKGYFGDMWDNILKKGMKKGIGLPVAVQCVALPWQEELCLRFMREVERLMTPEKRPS

Mus musculus [10] = assay: In vivo inhibition of FAAH in C57Bl/6 mouse brain at =>10 mg/kg, po after 4 hrs by FP-rhodamine/HT-10-labelled gel-based competitive assay
[11] = molecular target: Acyl-protein thioesterase 1 (Mus musculus) (UniProt P97823); assay: Inhibition of FP-rhodamine-labelled recombinant mouse LYPLA1 at 10 uM preincubated for 30 mins followed by FP-rhodamine labelling measured after 30 mins by gel-based competitive ABPP assay
[12] = molecular target: T2, Monoacylglycerol lipase ABHD6 (Mus musculus, UniProt Q8R2Y0); assay: Inhibition of recombinant mouse ABHD6 expressed in HEK293T using 2-arachidonoylglycerol preincubated for 30 mins followed by substrate addition measured after 30 mins by LC-MS analysis
T2 sequence (Q8R2Y0 whole entry): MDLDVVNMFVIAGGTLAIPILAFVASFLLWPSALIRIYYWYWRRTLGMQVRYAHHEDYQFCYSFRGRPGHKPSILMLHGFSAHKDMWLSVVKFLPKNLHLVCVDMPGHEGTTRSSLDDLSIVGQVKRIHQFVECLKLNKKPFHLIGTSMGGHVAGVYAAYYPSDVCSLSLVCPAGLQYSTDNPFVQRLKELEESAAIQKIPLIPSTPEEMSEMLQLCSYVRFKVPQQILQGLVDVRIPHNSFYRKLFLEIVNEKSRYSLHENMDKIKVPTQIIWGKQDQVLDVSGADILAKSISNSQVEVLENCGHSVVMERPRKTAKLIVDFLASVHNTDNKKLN

Mus musculus [13] = assay: In vivo inhibition of ABHD6 in C57Bl/6 mouse brain at 1 mg/kg, ip after 4 hrs by HT-10-labelled gel-based competitive ABPP assay; format: functional, organism-based; parameters: dose 1 mg/kg; how it was run: as §1
[14] = molecular target: T2, Monoacylglycerol lipase ABHD6
[15] = molecular target: T2, Monoacylglycerol lipase ABHD6; assay: Inhibition of ABHD6 in FP-rhodamine-labelled mouse brain membrane preincubated for 30 mins followed by FP-rhodamine labelling measured after 30 mins by gel-based competitive ABPP assay
Mus musculus [16] = assay: In vivo inhibition of ABHD6 in C57Bl/6 mouse liver at 5 to 10 mg/kg, ip after 4 hrs by FP-rhodamine/HT-10-labelled gel-based competitive assay; format: functional, organism-based
How it was run: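 C57Bl/6 mice dosed i.p. at 1–40 mg kg⁻¹ in 18:1:1 saline/ethanol/PEG40, 10 μL g⁻¹, for 4 hr, then killed. Brain and liver membrane proteomes labelled with FP-rhodamine or HT-01 (1 μM, 30 min, 37 °C) and resolved by SDS-PAGE with in-gel fluorescence scanning.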

Mus musculus [17] = assay: In vivo inhibition of ABHD6 in C57Bl/6 mouse liver at 10 to 40 mg/kg, po after 4 hrs by FP-rhodamine/HT-10-labelled gel-based competitive assay; format: functional, organism-based
Mus musculus [18] = assay: In vivo inhibition of carboxylesterase-1 in C57Bl/6 mouse liver at 40 mg/kg, po after 4 hrs by FP-rhodamine-labelled gel-based competitive ABPP assay; format: functional, organism-based; parameters: dose 40 mg/kg
Mus musculus [19] = assay: In vivo inhibition of ABHD6 in C57Bl/6 mouse brain at 20 mg/kg, ip after 4 hrs by FP-rhodamine/HT-10-labelled gel-based competitive assay; conditions: C57Bl/6, Brain

Chain of Acyl-protein thioesterase 1 (Mus musculus) (P97823 whole entry): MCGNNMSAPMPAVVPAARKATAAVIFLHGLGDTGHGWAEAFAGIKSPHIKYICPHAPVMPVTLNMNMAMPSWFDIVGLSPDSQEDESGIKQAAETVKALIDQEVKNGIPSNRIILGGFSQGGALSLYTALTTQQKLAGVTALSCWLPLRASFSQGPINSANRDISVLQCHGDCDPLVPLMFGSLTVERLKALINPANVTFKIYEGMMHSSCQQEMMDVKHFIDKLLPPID

SMILES | inhibition (Mus musculus [1]) | inhibition (Mus musculus [2]) | inhibition (Mus musculus [3]) | inhibition (Mus musculus [4]) | inhibition (Mus musculus [5]) | inhibition (Mus musculus [6]) | inhibition (Mus musculus [7]) | inhibition (Mus musculus [8]) | inhibition [9] | inhibition (Mus musculus [10]) | inhibition [11] | IC50 ([12]; hek-293t) [nM] | inhibition (Mus musculus [13]) | IC50 [14] [nM] | IC50 [15] [nM] | IC50 [12] [nM] | inhibition (Mus musculus [16]) | inhibition (Mus musculus [17]) | inhibition (Mus musculus [18]) | inhibition in vivo at 20 mg/kg (Mus musculus [19]) [%]
O=C(O)c1cccc(-c2ccc(-c3cn(C(=O)N4CCCCC4Cc4ccccc4)nn3)cc2)c1 (racemic) | Active | inactive | inactive | inactive | inactive | inactive | inactive | inactive | Active | Active | – | – | – | – | – | – | – | – | – | –
O=C(N1CCCCC1c1ccccc1)n1cc(-c2ccc(-c3cccc(CO)c3)cc2)nn1 (racemic) | Active | – | Active | – | – | – | – | – | Active | Active | Active | 15.1 | Active | 0.24 | – | – | – | – | – | –
O=C(c1cccc(-c2ccc(-c3cn(C(=O)N4CCCCC4c4ccccc4)nn3)cc2)c1)N1CCCCC1 (racemic) | – | – | – | – | – | – | – | – | – | – | Active | – | – | – | 1.3 | 13.6 | Active | Active | Active | > 70
